Bioassay records as filed in PubChem BioAssay.
Dynein cargo inh: inhibitors of GR-EGFP nuclear translocation, primary screen, dynein cargo transport inhibitor project, imaging, high-content, 3617.4 mouse cells; actives 0.47% (n = 220,000); test concentration mostly 20 µM; stimulated with dexamethasone, 1 µM; active compounds read low; z-score, hits read low;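 active means plate z-score of nuclear minus cytoplasmic receptor signal below a set negative limit, without overly bright fluorescence or cell loss, cut at about -3.5 in these data, passing the limit was not always enough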;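 further: z-score of nuclear minus cytoplasmic ring GR-EGFP intensity difference per well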
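Buffer or medium: Induction medium lacking tetracycline, stripped serum | Also added: Dexamethasone agonist, 1.0 µM final, for 30 min | Timing: 48 h induction, 1 h compound, 30 min dex at 37 °C | Detection: Formaldehyde fixation, Hoechst nuclear stain, 10x automated fluorescence imaging | Measure: Nuclear versus cytoplasmic GR-EGFP signal, averaged per well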
ATG4B inhibitor: ATG4B protease inhibitors, primary screen, biochemical, fluorescence, uHTS; Cysteine protease ATG4B (Homo sapiens), Q9Y4P1; ATG4B cleavage of LC3-PLA2, NBD-HPC fluorescence, 1 h; inhibition, % at 8.33 µM; actives 0.51% (n = 340,000); AID 504462, 2011; in the data active means inhibition above about 40%
MEKK2mut PB1 HTS: MEK5 binding signal on mutant MEKK2 PB1, primary screen, biochemical, multiplex bead flow cytometry, Alexa488-MEK5 | Alexa488-MEK5 binding to MEKK2 mutant | actives 0.35% (n = 290,000) | percent response, % at 10 µM; in the data active means percent response above about 24%, passing the limit was not always enough
MEKK2wt PB1 HTS: modulators of MEK5 binding to wildtype MEKK2, primary screen, biochemical, multiplex bead flow cytometry, Alexa488-MEK5; binding response (% of control), % at 10 µM; Alexa488-MEK5 binding to MEKK2 WT; actives lie on both sides; AID 1531, 2009; Mitogen-activated protein kinase kinase kinase 2 (Homo sapiens), Q9Y2U5; actives 1.1% (n = 290,000); in the data active means binding response below about 67% or above about 130%
MEKK3 PB1 HTS: modulators of MEKK3-MEK5 PB1 binding, primary screen, biochemical, wildtype MEKK3, multiplex bead flow cytometry, Alexa488-MEK5; bead-based flow cytometry, Alexa488-MEK5 binding to MEKK3; actives lie on both sides; 0 = blocked by unlabeled MEK5, 100 = vehicle; binding response (% of control), % at 10 µM; actives 1.4% (n = 290,000); AID 1529, 2009;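 active means binding response more than 3 SD above or below the average of its plate-row segment, actives on both sides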;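 further: Alexa488 bead fluorescence after subtracting the streptavidin-only scavenger bead signal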
B2AR ag: beta2AR agonists driving receptor internalization, primary screen, cell-based, FAP fluorogen, flow cytometry; Am2.2-beta2AR cells; response, % (concentration not given with the values); AID 504454, 2011; Beta-2 adrenergic receptor (Homo sapiens), P07550; actives 0.43% (n = 340,000);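 active means response above a set limit, near 3 SD of response in nonfluorescent compounds, cut at about 42% in these data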
Target sequence (P07550 whole entry, looked up): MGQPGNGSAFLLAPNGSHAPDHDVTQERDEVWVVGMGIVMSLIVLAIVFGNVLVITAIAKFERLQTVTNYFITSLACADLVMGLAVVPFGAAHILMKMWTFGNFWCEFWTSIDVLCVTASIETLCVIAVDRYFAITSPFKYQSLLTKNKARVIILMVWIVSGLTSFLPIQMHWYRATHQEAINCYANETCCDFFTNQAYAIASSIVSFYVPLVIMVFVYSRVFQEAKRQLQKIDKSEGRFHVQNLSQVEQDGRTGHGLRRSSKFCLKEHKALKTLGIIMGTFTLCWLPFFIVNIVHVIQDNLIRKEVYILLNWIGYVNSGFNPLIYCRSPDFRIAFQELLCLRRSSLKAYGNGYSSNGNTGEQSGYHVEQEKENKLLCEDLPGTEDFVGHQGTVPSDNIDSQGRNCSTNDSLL
MEKK2wt confirm: modulators of MEK5 binding to wildtype MEKK2, confirmation, biochemical, single concentration, multiplex bead flow cytometry; shares compounds with MEKK3 PB1 HTS; Alexa488-MEK5 binding to MEKK2 WT; actives lie on both sides; binding response (% of control), % at 10 µM; actives 2.4% (n = 5,900); AID 1892, 2009; in the data active means binding response below about 16% or above about 210%; inactive means in between
MEKK2mut confirm: mutant MEKK2 PB1-MEK5 binding signal retest – biochemical, single concentration, multiplex bead flow cytometry, confirmation; shares compounds with MEKK3 PB1 HTS; Alexa488-MEK5 binding to MEKK2 mutant; percent response, % at 10 µM; actives 2% (n = 5,900); AID 1893, 2009; in the data active means percent response mostly above about 71%, no sharp cut-off; inactive means mostly below about 38%;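 further: higher means compound restores mutant binding toward wildtype level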
MEKK3-MEK5 inh: MEKK3 wild-type PB1 binding to MEK5, inhibitors, confirmation, biochemical, bead multiplex flow cytometry, single concentration, wildtype. shares compounds with MEKK3 PB1 HTS. Alexa488-MEK5 binding to MEKK3; active compounds read low. actives 1.8% (n = 5,900). binding response (% of control), % at 10 µM;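 active means binding response below 72% of control, or above a set upper limit, though filed actives all read lower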;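 further: 100% = DMSO only wells and 0% = binding blocked by excess unlabeled MEK5; lower values mean stronger disruption of MEK5 binding to MEKK3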
* hit, by the source's call; [ ] = dose if it differs, or a comment. Sampled rows, rich in hits. Any-hit rate of the full collection: about 2.9%.

What do the screens show for `CC1(C)C(=O)NC(=O)N1Cc1ccccc1`?
ATG4B inhibitor: -11; B2AR ag: 3

Results for COc1ccc(/C=N/NC(=O)Cn2cnc3c2c(=O)n(C)c(=O)n3C)c(OC)c1OC ?
Dynein cargo inh: 0.7; ATG4B inhibitor: 8; MEKK2mut PB1 HTS: -33; MEKK2wt PB1 HTS: 67; MEKK3 PB1 HTS: 71*[inhibitor]; B2AR ag: 8; MEKK2wt confirm: 98; MEKK2mut confirm: 1; MEKK3-MEK5 inh: 103

Results for CCOC(=O)C1C(=O)C=C(c2ccc(C)cc2)CC1c1ccccc1 (stereo not drawn) ?
Dynein cargo inh: 0.13; ATG4B inhibitor: -1; MEKK2mut PB1 HTS: 2; MEKK2wt PB1 HTS: 105; MEKK3 PB1 HTS: 118; B2AR ag: -6

Results for CCCCCCCCCCCCCCCC[n+]1ccc(/C=N/O)cc1 ?
Dynein cargo inh: 0.077; ATG4B inhibitor: 37; MEKK2mut PB1 HTS: 45; MEKK2wt PB1 HTS: 150*; MEKK3 PB1 HTS: 127; B2AR ag: 3; MEKK2wt confirm: 257*; MEKK2mut confirm: 181*; MEKK3-MEK5 inh: 112

How did CC(=O)Nc1cccc(-n2nnc(SCC(=O)c3ccccc3)n2)c1 do in these assays?
Dynein cargo inh: 0.51; ATG4B inhibitor: 12; MEKK2mut PB1 HTS: 27; MEKK2wt PB1 HTS: 131; MEKK3 PB1 HTS: 129*; B2AR ag: -5; MEKK2wt confirm: 107; MEKK2mut confirm: -2; MEKK3-MEK5 inh: 105

How did CN(CC(=O)Nc1ccc(S(N)(=O)=O)cc1)c1ccccc1 do in these assays?
Dynein cargo inh: 0.46; ATG4B inhibitor: 23; MEKK2mut PB1 HTS: 2; MEKK2wt PB1 HTS: 106; MEKK3 PB1 HTS: 99; B2AR ag: 3

What do the screens show for `COc1ccc(/C(O)=C2\C(=O)C(=O)N(c3cc(C)on3)C2c2ccccc2OC)cc1C` (stereo not drawn)?
Dynein cargo inh: 0.92; ATG4B inhibitor: -4; MEKK2mut PB1 HTS: 1; MEKK2wt PB1 HTS: 102; MEKK3 PB1 HTS: 104; B2AR ag: 2

Results for CCN1CCN(Cc2c(O)ccc3c(=O)c(-c4ccccc4OC)coc23)CC1 ?
Dynein cargo inh: -0.84; ATG4B inhibitor: -11; MEKK2mut PB1 HTS: 6; MEKK2wt PB1 HTS: 112; MEKK3 PB1 HTS: 102; B2AR ag: -4

Results for COc1ccc(OCc2n(CC(=O)OC3CC(C)CCC3C(C)C)c3ccccc3[n+]2C)cc1 (stereo not drawn) ?
Dynein cargo inh: 2.3; ATG4B inhibitor: 19; MEKK2mut PB1 HTS: 40; MEKK2wt PB1 HTS: 162*; MEKK3 PB1 HTS: 111; B2AR ag: 25; MEKK2wt confirm: 158; MEKK2mut confirm: 29; MEKK3-MEK5 inh: 108

Results for Cc1cccc(NC(=O)c2ccc3c(Cl)c4c(nc3c2)CCCC4)n1 ?
Dynein cargo inh: -0.69; ATG4B inhibitor: 26; MEKK2mut PB1 HTS: 2; MEKK2wt PB1 HTS: 103; MEKK3 PB1 HTS: 107; B2AR ag: 8

What do the screens show for `CC(NC(=O)CN(C)CC(=O)Nc1cccc(F)c1)c1ccccc1` (stereo not drawn)?
ATG4B inhibitor: -11; B2AR ag: 7

How did CCCCc1ccc(NC(=S)N2CCCC(C)C2)cc1 (stereo not drawn) do in these assays?
Dynein cargo inh: -0.1; ATG4B inhibitor: 11; MEKK2mut PB1 HTS: -2; MEKK2wt PB1 HTS: 99; MEKK3 PB1 HTS: 100; B2AR ag: 0

Results for O=C(NC(=S)Nc1ccc(CN2CCCCC2)cc1)c1cccc(OCc2ccccc2)c1 ?
Dynein cargo inh: -0.89; ATG4B inhibitor: -14; MEKK2mut PB1 HTS: 63*; MEKK2wt PB1 HTS: 220*; MEKK3 PB1 HTS: 113; B2AR ag: 10; MEKK2wt confirm: 173; MEKK2mut confirm: 25; MEKK3-MEK5 inh: 104

What do the screens show for `COc1cc(C2Nc3ccccc3NC3=C2C(=O)CC(C)(C)C3)cc(OC)c1OC` (stereo not drawn)?
ATG4B inhibitor: -2; MEKK2mut PB1 HTS: 24*; MEKK2wt PB1 HTS: 108; MEKK3 PB1 HTS: 108; B2AR ag: -5; MEKK2wt confirm: 103; MEKK2mut confirm: -5; MEKK3-MEK5 inh: 100

How did O=c1cc(-c2ccc(Cl)cc2)oc(=O)[nH]1 do in these assays?
Dynein cargo inh: 0.14; ATG4B inhibitor: -5; MEKK2mut PB1 HTS: 3; MEKK2wt PB1 HTS: 102; MEKK3 PB1 HTS: 106; B2AR ag: 5

How did O=C(Nc1ccc(F)cc1)c1cccnc1NCCc1ccccc1 do in these assays?
Dynein cargo inh: -0.001; ATG4B inhibitor: -5; MEKK2mut PB1 HTS: 1; MEKK2wt PB1 HTS: 112; MEKK3 PB1 HTS: 142*; B2AR ag: 0; MEKK2wt confirm: 100; MEKK2mut confirm: -6; MEKK3-MEK5 inh: 103

How did COc1cc(O)c(C(CCN2CCOCC2)c2cc(OC)c(OC)c(OC)c2)c(OC)c1 (stereo not drawn) do in these assays?
Dynein cargo inh: 0.81; ATG4B inhibitor: -5; MEKK2mut PB1 HTS: 3; MEKK2wt PB1 HTS: 142*; MEKK3 PB1 HTS: 119; B2AR ag: -6; MEKK2wt confirm: 98; MEKK2mut confirm: -8; MEKK3-MEK5 inh: 97

What do the screens show for `CCOC(=O)c1ccc(NC(=O)c2ccccc2[N+](=O)[O-])cc1`?
Dynein cargo inh: -0.57; ATG4B inhibitor: -9; MEKK2mut PB1 HTS: -2; MEKK2wt PB1 HTS: 94; MEKK3 PB1 HTS: 98; B2AR ag: 1

How did CC12C=CC3(O1)C(C(=O)N(c1ccccc1)C3C(=O)NC1CCCC1)C2C(N)=O (stereo not drawn) do in these assays?
Dynein cargo inh: 0.76; ATG4B inhibitor: -6; MEKK2mut PB1 HTS: -3; MEKK2wt PB1 HTS: 29*[inhibitor]; MEKK3 PB1 HTS: 20*[inhibitor]; B2AR ag: 4; MEKK2wt confirm: 102; MEKK2mut confirm: 2; MEKK3-MEK5 inh: 102
